According to PubChem BioAssay:
Active and inactive are the calls of the source.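 How the source made its calls, unless noted: active means a full or partial loss of lipid-probe fluorescence in the fish gall bladder, intestine or both, judged by eye; inactive means no fluorescence loss, or compound toxic to the fish.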

Legend:
[1] = inhibitors of TNFa-induced NFkB p65 translocation, primary screen, imaging, HUVEC, MLSMR starter and 10KST1 sets (AID 438;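 active means inhibition above 20% together with a positive visual image hit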;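 further: compound added about 3h40 before a 20 min TNFalpha stimulation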;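 on inhibition: signal is the nuclear over cytoplasmic p65 intensity ratio per well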); conditions: HUVEC TNFa-induced p65 nuclear translocation; cell count: measured here: nuclei count (cytotoxicity indicator), at 2.08 µM; inhibition: at 2 µM, stronger effect = higher value, 0% TNFa-plus-vehicle, 100% no-TNFa wells
[2] = endothelial E-selectin expression blockers – imaging, HUVEC, immunofluorescence, MLSMR starter and 10KST1 sets, primary screen (AID 487;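 active means visually confirmed hit in the image check and inhibition above 20%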;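 on inhibition: signal is fraction of cell area covered by stained E-selectin grains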;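 on nuclei count: 100% = median nuclei count of all wells on the same plate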); conditions: HUVEC TNFalpha-induced E-selectin immunofluorescence imaging, at 2 µM; inhibition: stronger effect = higher value; nuclei count: measured here: cell number, toxicity
[3] = Primary imaging screen for DUSP6 inhibitors that restore phospho-Erk in transfected HeLa cells, chemical complementation (AID 609;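 active means compounds giving at least 50% inhibition in the cell-based MKP-3 phosphatase rescue imaging test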;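 on inhibition: phospho-Erk level distribution per well compared with pooled transfected vehicle control wells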); conditions: HeLa MKP-3 transfected, phospho-Erk imaging KS statistic, at 10 µM, cells stimulated with TPA for 15 min
[4] = target: Dual specificity protein phosphatase 6 (Homo sapiens) (UniProt Q16828); assay: as above; conditions: HeLa MKP-3 transfected, phospho-Erk imaging KS statistic; at 10 µM; stronger effect = higher value; cells stimulated with TPA for 15 min
Sequence of Dual specificity protein phosphatase 6 (Homo sapiens) (Q16828 whole entry, looked up): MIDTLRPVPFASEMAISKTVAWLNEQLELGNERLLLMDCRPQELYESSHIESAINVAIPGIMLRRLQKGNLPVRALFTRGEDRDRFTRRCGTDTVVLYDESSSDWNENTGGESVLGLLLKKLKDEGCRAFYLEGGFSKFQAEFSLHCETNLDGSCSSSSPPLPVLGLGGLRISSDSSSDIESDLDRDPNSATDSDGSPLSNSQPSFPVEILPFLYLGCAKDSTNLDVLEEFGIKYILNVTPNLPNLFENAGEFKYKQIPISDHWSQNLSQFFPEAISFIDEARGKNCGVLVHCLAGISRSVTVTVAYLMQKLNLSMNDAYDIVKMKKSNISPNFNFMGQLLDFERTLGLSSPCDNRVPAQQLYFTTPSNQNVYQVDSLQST

[5] = target: Voltage-gated potassium channel subunit beta-2 (Rattus norvegicus) (UniProt P62483); assay: inhibitors of rat Kvbeta2 reductase activity – biochemical, NADPH fluorescence, primary screen (AID 622;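 active means fluorescence slope higher than the sample average by over 3 SD, cut at about -0.22 in these data, passing the limit was not always enough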;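 further: slope of raw intensity against log time taken from 70 to 1610 s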); conditions: recombinant KvBeta, 4-cyanobenzaldehyde reduction, at 10 µM, stronger effect = higher value
Sequence of Voltage-gated potassium channel subunit beta-2 (Rattus norvegicus) (P62483 whole entry, looked up): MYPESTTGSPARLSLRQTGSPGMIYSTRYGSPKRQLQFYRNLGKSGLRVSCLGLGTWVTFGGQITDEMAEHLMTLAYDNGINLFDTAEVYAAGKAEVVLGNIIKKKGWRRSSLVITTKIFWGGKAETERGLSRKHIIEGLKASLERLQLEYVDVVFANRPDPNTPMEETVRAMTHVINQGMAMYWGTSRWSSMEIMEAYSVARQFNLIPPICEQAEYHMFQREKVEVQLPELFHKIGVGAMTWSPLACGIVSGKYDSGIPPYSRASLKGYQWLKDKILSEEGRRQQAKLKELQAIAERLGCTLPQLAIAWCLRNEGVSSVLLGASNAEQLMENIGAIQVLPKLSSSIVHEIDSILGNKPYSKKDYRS

[6] = target: Voltage-gated potassium channel subunit beta-2 (Rattus norvegicus) (UniProt P62483); assay: enhancers of rat Kvbeta2 NADPH turnover – biochemical, NADPH fluorescence, primary screen (AID 623;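 active means NADPH fluorescence slope more negative than the mean of all samples by about 3 SD, 99.7% confidence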;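 further: fluorescence intensity change per second fitted from 20 to 320 s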); conditions: Recombinant KvBeta, NADPH fluorescence decrease slope, 10 min; at 10 µM; stronger effect = lower value
[7] = target: Muscarinic acetylcholine receptor M4 (Homo sapiens) (UniProt P08173); assay: M4-linked GIRK flux change, two-sided – cell-based, HEK293 M4/GIRK, thallium flux, BTC-AM, M4 allosteric agonist project, primary screen (AID 625;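 active means fluorescence slope after compound addition differing from the mean of all tested samples at 99.7% confidence, mostly higher but some lower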;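 further: thallium influx through GIRK channels coupled to M4 in HEK293 cells with BTC-AM dye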); conditions: at 10 µM, actives lie on both sides
Sequence of Muscarinic acetylcholine receptor M4 (Homo sapiens) (P08173 whole entry, looked up): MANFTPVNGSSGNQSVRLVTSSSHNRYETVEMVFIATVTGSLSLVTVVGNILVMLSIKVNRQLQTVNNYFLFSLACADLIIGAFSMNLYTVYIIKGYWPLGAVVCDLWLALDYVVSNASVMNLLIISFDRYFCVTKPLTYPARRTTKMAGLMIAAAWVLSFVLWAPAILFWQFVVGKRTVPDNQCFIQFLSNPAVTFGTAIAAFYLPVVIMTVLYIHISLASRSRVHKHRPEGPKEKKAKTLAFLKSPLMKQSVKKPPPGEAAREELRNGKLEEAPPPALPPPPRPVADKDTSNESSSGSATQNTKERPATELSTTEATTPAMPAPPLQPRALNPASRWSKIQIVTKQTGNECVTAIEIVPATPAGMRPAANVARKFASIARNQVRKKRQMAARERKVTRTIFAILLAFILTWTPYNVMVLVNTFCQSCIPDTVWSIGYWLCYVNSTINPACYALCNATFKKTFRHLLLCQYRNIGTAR
How it was run: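 System: HEK293 cells with M4 receptor and GIRK channels | Incubation: Cells overnight at 37 °C, BTC-AM loading 1 h, reads 2 min total | Technique: Kinetic BTC-AM fluorescence sampled at 1 Hz, 10 s pre-addition baseline | Measure: Post-addition slope, 15–24 s, of baseline-normalized fluorescence | Control set: Carbachol positive, DMSO negative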

[8] = inhibitors of larval lipid processing in zebrafish, primary screen, whole organism, PED6 fluorescence, gall bladder and intestine (AID 686); conditions: Zebrafish larvae PED6 lipid processing, fluorescence scoring; screened at 20 µM (by protocol);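 further: larvae 5 to 7 days old with five fish per well; signal comes from phospholipase A2 cleavage of quenched PED6 carried via bile; overnight exposure to compound and PED6 before scoring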
How it was run: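 Test system – live zebrafish larvae aged 5-7 days, whole organism · Buffer or medium – E3 fish medium · Reagent – quenched phospholipase substrate PED6, 100 nM final, ingested by larvae · Doses – 20 µM single dose · Incubation – overnight compound and PED6 incubation · Technique – visual fluorescence microscopy scoring of gall bladder, gut · Read-out basis – visual per-well fluorescence inhibition score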

[9] = loss of swimming-algae plug formation – whole organism, Chlamydomonas reinhardtii, WT vs cilia-less mutant, absorbance, 96-well, primary screen (AID 463189;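 active means inhibition at or above 50% relative to wild type and mutant plate controls; inactive means inhibition below 50%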;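 further: 0% = wild type cc124 cells in DMSO and 100% = ciliumless bld1 mutant cells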); conditions: Chlamydomonas reinhardtii gravitaxis, OD600 absorbance, 2 days; at 10 µM; stronger effect = higher value
[10] = measured here: cell density z-score
[11] = measured here: nuclear c-Myc green intensity z-score
[12] = measured here: nuclear pErk red intensity z-score, stronger effect = higher value

| SMILES | cell count [1] | inhibition [1] | inhibition [2] | nuclei count [2] [%] | z-score [3, 10] | z-score [3, 11] | z-score [3, 12] | inhibition [4] | fluorescence slope [5] | NADPH fluorescence slope [6] | fluorescence slope [7] | outcome [8] | inhibition [9] |
| --- | --- | --- | --- | --- | --- | --- | --- | --- | --- | --- | --- | --- | --- |
| Cn1c(=O)[nH]c(=O)c2c1nc(N1CCN(c3cccc(Cl)c3)CC1)n2CCCc1ccccc1 | 620 | -6% (inactive) | -19.3% (inactive) | 104 | 0.751 | -1.24 | -0.00216 | 24% (inactive) | -0.442 (inactive) | -6.2e-05 (inactive) | 0.0083 (inactive) | inactive | -0.786% (inactive) |
| COc1ccc(OC)c(NS(=O)(=O)c2ccc(N3CCCC3=O)cc2)c1 | 645 | 24% (active) | -344% (inactive) | 139 | 1.32 | -0.903 | -0.414 | -3.97% (inactive) | -0.465 (inactive) | -0.000177 (inactive) | 0.00599 (inactive) | inactive | 14% (inactive) |
| CCOC(=O)C1=C(C)OC(N)=C(C#N)C1c1cc2ccccc2nc1N1CCCCC1 (centres undefined) | 619 | -8.2% (inactive) | -33.5% (inactive) | 181 | -0.314 | 0.189 | 0.368 | -14.6% (inactive) | -0.315 (inactive) | -8.1e-06 (inactive) | 0.00507 (inactive) | inactive | 37.2% (inactive) |
| CCc1nc(NCC(C)C)c(C#N)c2c1COC(C)(C)C2 | 547 | 7.2% (inactive) | -13.8% (inactive) | 106 | -2.04 | -0.00331 | 2.22 | -9.91% (inactive) | -0.203 (inactive) | 2.4e-07 (inactive) | 0.00805 (inactive) | inactive | -8.36% (inactive) |
| Nc1c(C(=O)NCc2ccco2)sc2nc(N3CCOCC3)c3c(c12)CCCC3 | 510 | -3.3% (inactive) | 21.6% (inactive) | 169 | -0.827 | 1.22 | 1.35 | 7.93% (inactive) | -0.0309 (active) | 4.6e-08 (inactive) | 0.00375 (inactive) | inactive | 7.67% (inactive) |
| CNC(=O)CCn1nc(-c2ccccc2)c2ccccc2c1=O | 737 | -2.4% (inactive) | -67.9% (inactive) | 156 | 1.04 | -1.35 | -0.0887 | 11.4% (inactive) | -0.455 (inactive) | -2.4e-05 (inactive) | 0.00449 (inactive) | inactive | 10.7% (inactive) |
| O=C(O)c1cc2cccc(S(=O)(=O)N3CCOCC3)c2cc1O | 655 | -1.8% (inactive) | -122% (inactive) | 164 | -0.358 | 0.0278 | -2.77 | -9.66% (inactive) | -0.0405 (active) | -1e-05 (inactive) | 0.00567 (inactive) | inactive | -7.07% (inactive) |
| CC(=O)/C(C#N)=C1\NC(=O)C(Cc2ccccc2Cl)S1 (centres undefined) | 605 | -10.1% (inactive) | 31.2% (inactive) | 179 | 1.48 | -0.162 | -0.594 | 7.42% (inactive) | -0.416 (inactive) | -7e-05 (inactive) | 0.00568 (inactive) | inactive | 4.47% (inactive) |
| COc1ccccc1-n1c(N)c(C(=O)NCC2CCCO2)c2nc3ccccc3nc21 (centres undefined) | 630 | -11.8% (inactive) | -49.3% (inactive) | 160 | 1.5 | -1.96 | 0.209 | 14.7% (inactive) | -0.0437 (inactive) | 2e-05 (inactive) | 0.00576 (inactive) | inactive | 19.9% (inactive) |
| COc1ccccc1NC(=O)c1c(C)cc(=O)oc1C | 601 | -14.3% (inactive) | 35.3% (inactive) | 145 | -0.227 | -0.0987 | -0.0601 | -4.59% (inactive) | -0.409 (inactive) | -3e-05 (inactive) | 0.00639 (inactive) | inactive | 17.9% (inactive) |
| COCCCNc1nc2c(c(=O)[nH]c(=O)n2C)n1CC(O)COc1ccccc1 (centres undefined) | 379 | 6.8% (inactive) | -63.3% (inactive) | 128 | -0.311 | -0.833 | 1.79 | -0.608% (inactive) | -0.444 (inactive) | -7.9e-05 (inactive) | 0.00457 (inactive) | inactive | 23.4% (inactive) |
| CCOc1ccc(S(=O)(=O)NC(C)(C)C)cc1-c1nc2c(C(C)(C)C)nn(C)c2c(=O)[nH]1 | 654 | -6.1% (inactive) | -8.5% (inactive) | 99.3 | 2.17 | -1.88 | -0.971 | 31.4% (inactive) | -0.462 (inactive) | -5.9e-05 (inactive) | 0.0055 (inactive) | inactive | 88.4% (active) |
| C=CCOc1nc2c(c(=O)n(Cc3ccc(Cl)cc3)c(=O)n2C)n1C | 534 | -5.1% (inactive) | 22.1% (inactive) | 170 | -0.487 | 1.21 | 0.796 | -9.91% (inactive) | -0.414 (inactive) | -5.4e-05 (inactive) | 0.00453 (inactive) | inactive | -3.62% (inactive) |
